Results from different studies.
Each line is one published result; the experiments were not run side by side.
Read-out: cell growth or viability

COC(=O)CN=c1scc(-c2ccccc2)n1-c1ccccc1OC
IC50 (PANC-03-27; MTT; 72 h): 13.5 µM

CC(=O)c1ccc(-c2ccc3oc(C(=O)c4cc(O)c(O)c(O)c4)cc3c2)cc1
IC50 (HEK-293T; ATP luminescence; 72 h): 1.3 µg/mL

O=c1[nH]cc(S(=O)(=O)Nc2cccc(-c3nnc(-c4cccc(Cl)c4)o3)c2)c(=O)[nH]1
IC50 (NCI-H292; MTT; 24 h): 3.81 µM

Nc1ccn([C@@H]2O[C@H](CO)[C@@H](O)C2(F)F)c(=O)n1
IC50 (PANC-03-27; MTT; 72 h): 0.42 µM

O=C(O)c1ccc(NC(=O)c2cc3cc(Cl)ccc3[nH]2)cc1
IC50 (SK-N-BE(2)-C; MTT): 21 µM

COc1cccc(Oc2ccccc2NC(=O)CNC(=O)c2cccc3ccccc23)c1
IC50 (SK-N-BE(2)-C): 0.236 µM

O=C(c1cc(O)c(O)c(O)c1)c1cc2ccccc2o1
IC50 (HEK-293T; ATP luminescence; 24 h): 1.3 µg/mL

[Cl-].[Cl-].[Ti+4].c1cc[cH-]c1.c1cc[cH-]c1
IC50 (HEK-293T; XTT; 24 h): > 200 µM

O=C(CNC(=O)c1cccc2ccccc12)Nc1ccccc1Oc1ccccc1
IC50 (SK-N-AS): 0.107 µM

C[C@H]1Oc2cc(cnc2N)-c2c(nn(C)c2C#N)CN(C)C(=O)c2ccc(F)cc21
IC50 (A-431): > 10 µM

CC(C)C[C@H](NC(=O)[C@H](Cc1ccccc1)NC(=O)c1cnccn1)B(O)O
IC50 (NCI-H292; ATP luminescence): 0.0093 µM

C=CC(=O)Nc1cc(Nc2nccc(-c3cn(C)c4ccccc34)n2)c(OC)cc1N(C)CCN(C)C
IC50 (A-431; ATP luminescence; 72 h): 0.249 µM

COC1=C2C[C@@H](C)C[C@H](OC)[C@H](O)[C@@H](C)/C=C(\C)[C@H](OC(N)=O)[C@@H](OC)/C=C\C=C(/C)C(=O)NC(=CC1=O)C2=O
IC50 (A-431; MTT): 0.048 µM

COc1ccc(C[C]2([Ti+2][C]3(Cc4ccc(OC)cc4)C=CC=C3)C=CC=C2)cc1.[Cl-].[Cl-]
IC50 (HEK-293T; XTT; 24 h): > 200 µM

CCN(c1nc(N)c(C(=O)N=C(N)N)nc1Cl)C(C)C
IC50 (A-431; MTT; 3 h): 160 µM

Cc1ccncc1-c1ccc2oc(C(=O)c3cc(O)c(O)c(O)c3)cc2c1
IC50 (HEK-293T; ATP luminescence; 72 h): 0.79 µg/mL

O=C(Nc1ccccc1CO)c1c[nH]c2ccc(Cl)cc12
IC50 (SK-N-BE(2)-C; MTT): 13 µM

Cc1cc(Nc2ncc(Cl)c(Nc3ccccc3S(=O)(=O)C(C)C)n2)c(OC(C)C)cc1C1CCNCC1
IC50 (human Myoblast; 72 h): 1.84 µM

COC(=O)CN=c1scc(-c2ccccc2)n1-c1ccc(OC)cc1
IC50 (PANC-03-27; MTT; 72 h): 11.5 µM

COc1cc([C@@H]2c3cc4c(cc3[C@@H](O[C@@H]3O[C@@H]5CO[C@@H](C)O[C@H]5[C@H](O)[C@H]3O)[C@H]3COC(=O)[C@H]23)OCO4)cc(OC)c1O
IC50 (CCD-18Co; MTS; 48 h): 43.7 µM

CC[C@@H](C)[C@H](N)C(=O)N1Cc2ccccc2C1
IC50 (TF-1; ATP luminescence; 48 h): > 60 µM

CC(=O)CC(=O)[c-]1cccc1.[Fe+2].c1cc[cH-]c1
IC50 (PNT2; MTT; 96 h): > 100 µM

C[C@@H](Oc1cc(-c2cnn(C3CCNCC3)c2)cnc1N)c1c(Cl)ccc(F)c1Cl
IC50 (human Myoblast; 72 h): 1.84 µM

COc1cc(Nc2nccc(-c3cnn4nc(OC)ccc34)n2)cc(C(F)(F)F)c1
IC50 (NCI-H2009; ATP luminescence): 0.71 µM

Cc1ccc2nc(-c3ccc(Cl)cc3)n(Cc3ccccc3)c2c1
IC50 (HepG2; MTT): 3.22 µM

COC(=O)CN=c1scc(-c2ccccc2)n1-c1ccccc1
IC50 (PANC-03-27; MTT; 72 h): 72.2 µM

O=C(CNC(=O)c1cccc2ccccc12)Nc1ccccc1Oc1ccc(O)cc1
IC50 (SK-N-AS): 0.156 µM

CC(=O)Oc1ccc2c(c1)C(C)=CC(C)(C)N2Cc1ccccc1
IC50 (Huh-7; MTT; 72 h): 25 µM

COc1cccc2c1C(=O)c1c(O)c3c(c(O)c1C2=O)C[C@@](O)(C(=O)CO)C[C@@H]3O[C@H]1C[C@H](N)[C@H](O)[C@H](C)O1
IC50 (NCI-H292; WST-1; 72 h): 0.03 µM

CC(C)[C@H](N)C(=O)N1CCC[C@H]1B(O)O
IC50 (TF-1; ATP luminescence; 48 h): > 60 µM

COc1cc2c(Oc3ccc(NC(=O)C4(C(=O)Nc5ccc(F)cc5)CC4)cc3F)ccnc2cc1OCCCN1CCOCC1
IC50 (human Myoblast; 72 h): 0.12 µM

O=C1/C(=C/c2cc(O)c(O)c(O)c2)Oc2cccc(O)c21
IC50 (HEK-293T; ATP luminescence; 24 h): > 32 µg/mL
